ChEMBL document CHEMBL3120154, “2-[N-Alkyl(R-phenyl)-aminomethyl]-3-phenyl-7-trifluoromethylquinoxalines as anticancer agents inhibitors of folate enzymes” (Eur J Med Chem, 2014)

Tests used:
Assay type in all cases: functional
TK-10 = assay: Cytotoxicity against human TK10 cells at 10^-4 M after 48 hrs by SRB assay; settings: TK-10, 48 h, read-out: GI
In short: (§1)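 Second-stage screen in the 60-cell-line human tumor panel at NCI, over a 5-log range (100, 10, 1, 0.1, 0.01 micromolar). Cells were exposed to drug for 48 h and growth was estimated with a sulforhodamine B protein stain. The value is percent growth inhibition at each concentration.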

ACHN = assay: Cytotoxicity against human ACHN cells at 10^-4 M after 48 hrs by SRB assay; settings: read-out: GI
In short: (§2)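 Run by NCI on its 60-line human tumor cell panel, after a three-cell-line prescreen. Cells were exposed to drug for 48 h over a 5-log range: 100, 10, 1, 0.1 and 0.01 micromolar. Growth was estimated by sulforhodamine B (SRB) protein staining. Percent growth inhibition (I%) was recorded at each concentration relative to untreated control cells.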

MOLT-4 = assay: Cytotoxicity against human MOLT4 cells at 10^-4 M after 48 hrs by SRB assay; settings: MOLT-4, 48 h, read-out: GI
In short: (§3)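 Run in the NCI 60-cell-line screen after a three-line prescreen. Cells got a 48 h drug exposure; viability/growth was estimated with the sulforhodamine B protein assay. Growth inhibition (I%) was recorded at 100, 10, 1, 0.1 and 0.01 micromolar. Percent growth is relative to untreated control cells, and negative values indicate cell kill.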

NCI-H23 = assay: Cytotoxicity against human NCI-H23 cells at 10^-4 M after 48 hrs by SRB assay; settings: NCI-H23, 48 h, read-out: GI; in short: as §3
HL-60(TB) = assay: Cytotoxicity against human HL-60(TB) cells at 10^-4 M after 48 hrs by SRB assay; settings: HL-60, 48 h, read-out: GI
In short: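 NCI 60-human-tumour-cell-line screen run over a 5-log dose range (100, 10, 1, 0.1 and 0.01 µM). Cells were exposed to drug for 48 h. Growth was estimated by sulforhodamine B protein staining. Values are percent growth inhibition at each concentration, relative to untreated control cells.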

HOP-62 = assay: Cytotoxicity against human HOP62 cells at 10^-4 M after 48 hrs by SRB assay; settings: HOP-62, 48 h, read-out: GI; in short: as §2
[1] = Cytotoxicity against human OVCAR4 cells at 10^-4 M after 48 hrs by SRB assay; settings: OVCAR-4, 48 h, read-out: GI; in short: as §1
OVCAR-8 = assay: Cytotoxicity against human OVCAR8 cells at 10^-4 M after 48 hrs by SRB assay; settings: OVCAR-8, 48 h, read-out: GI; in short: as §1
U-251 = assay: Cytotoxicity against human U251 cells at 10^-4 M after 48 hrs by SRB assay; settings: U-251, 48 h, read-out: GI; in short: as §1
SW-620 = assay: Cytotoxicity against human SW620 cells at 10^-4 M after 48 hrs by SRB assay; settings: SW-620, 48 h, read-out: GI; in short: as §1
NCI/ADR-RES = assay: Cytotoxicity against human NCI/ADR-RES cells at 10^-4 M after 48 hrs by SRB assay; settings: read-out: GI; in short: as §3
RXF 393 = assay: Cytotoxicity against human RXF393 cells at 10^-4 M after 48 hrs by SRB assay; settings: RXF 393, 48 h, read-out: GI; in short: as §1
[2] = Cytotoxicity against human UO31 cells at 10^-4 M after 48 hrs by SRB assay; settings: UO-31, 48 h, read-out: GI; in short: as §1
SNB-75 = assay: Cytotoxicity against human SNB75 cells at 10^-4 M after 48 hrs by SRB assay; settings: SNB-75, 48 h, read-out: GI; in short: as §1
HCT-116 = assay: Cytotoxicity against human HCT116 cells at 10^-4 M after 48 hrs by SRB assay; settings: HCT-116, 48 h, read-out: GI; in short: as §2
HCC 2998 = assay: Cytotoxicity against human HCC2998 cells at 10^-4 M after 48 hrs by SRB assay; settings: HCC 2998, 48 h, read-out: GI; in short: as §2
RPMI-8226 = assay: Cytotoxicity against human RPMI8226 cells at 10^-4 M after 48 hrs by SRB assay; settings: RPMI-8226, 48 h, read-out: GI; in short: as §1
MCF7 [3] = assay: Cytotoxicity against human MCF7 cells at 10^-4 M after 48 hrs by SRB assay; settings: MCF7, 48 h, read-out: GI; in short: as §3
UACC-62 = assay: Cytotoxicity against human UACC62 cells at 10^-4 M after 48 hrs by SRB assay; settings: UACC-62, 48 h, read-out: GI; in short: as §1
SK-MEL-5 = assay: Cytotoxicity against human SK-MEL-5 cells at 10^-4 M after 48 hrs by SRB assay; settings: SK-MEL-5, 48 h, read-out: GI; in short: as §1
NCI-H460 = assay: Cytotoxicity against human NCI-H460 cells at 10^-4 M after 48 hrs by SRB assay; settings: NCI-H460, 48 h, read-out: GI; in short: as §3
MCF7 [4] = assay: Cytotoxicity against human MCF7 cells assessed as cell growth at 10^-4 M after 48 hrs by alamar blue assay relative to untreated control; settings: MCF7, 48 h, read-out: Activity
In short: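 Three-cell-line prescreen. Each line was inoculated and preincubated on a microtiter plate, then the agent was added at a single concentration (10^-4 or 10^-5 M) and incubated 48 h. Endpoint was measured with alamar blue, and growth is reported as a percentage of untreated control cells.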

SF-539 = assay: Cytotoxicity against human SF539 cells at 10^-4 M after 48 hrs by SRB assay; settings: SF-539, 48 h, read-out: GI; in short: as §1
[5] = Cytotoxicity against human EKVX cells at 10^-4 M after 48 hrs by SRB assay; settings: read-out: GI; in short: as §2
BT-549 = assay: Cytotoxicity against human BT549 cells at 10^-4 M after 48 hrs by SRB assay; settings: BT-549, 48 h, read-out: GI; in short: as §2
SF-268 = assay: Cytotoxicity against human SF268 cells at 10^-4 M after 48 hrs by SRB assay; settings: SF-268, 48 h, read-out: GI; in short: as §1
[6] = Cytotoxicity against human Hs578T cells at 10^-4 M after 48 hrs by SRB assay; settings: Hs-578T, read-out: GI; in short: as §2
A498 = assay: Cytotoxicity against human A498 cells at 10^-4 M after 48 hrs by SRB assay; settings: A498, 48 h, read-out: GI; in short: as §2
IGROV-1 = assay: Cytotoxicity against human IGROV1 cells at 10^-4 M after 48 hrs by SRB assay; settings: IGROV-1, 48 h, read-out: GI; in short: as §2
A549 = assay: Cytotoxicity against human A549 cells at 10^-4 M after 48 hrs by SRB assay; settings: A549, 48 h, read-out: GI; in short: as §2
M14 = assay: Cytotoxicity against human M14 cells at 10^-4 M after 48 hrs by SRB assay; settings: M14, 48 h, read-out: GI; in short: as §3
CCRF-CEM = assay: Cytotoxicity against human CCRF-CEM cells at 10^-5 M after 48 hrs by SRB assay; settings: read-out: GI; in short: as §2
CAKI-1 = assay: Cytotoxicity against human Caki1 cells at 10^-4 M after 48 hrs by SRB assay; settings: CAKI-1, 48 h, read-out: GI; in short: as §2

Row | SMILES | inhibition of growth at 100 µM (TK-10) [%] | inhibition of growth at 100 µM (ACHN) [%] | inhibition of growth at 100 µM (MOLT-4) [%] | inhibition of growth at 100 µM (NCI-H23) [%] | inhibition of growth at 100 µM [1] [%] | inhibition of growth at 100 µM (OVCAR-8) [%] | inhibition of growth at 100 µM (U-251) [%] | inhibition of growth at 100 µM (SW-620) [%] | inhibition of growth at 100 µM (NCI/ADR-RES) [%] | inhibition of growth at 100 µM (RXF 393) [%] | inhibition of growth at 100 µM [2] [%] | inhibition of growth at 100 µM (SNB-75) [%] | inhibition of growth at 100 µM (HCT-116) [%] | inhibition of growth at 100 µM (RPMI-8226) [%] | inhibition of growth at 100 µM (MCF7 [3]) [%] | inhibition of growth at 100 µM (UACC-62) [%] | inhibition of growth at 100 µM (SK-MEL-5) [%] | inhibition of growth at 100 µM (NCI-H460) [%] | growth at 100 µM (MCF7 [4]) [%] | inhibition of growth at 100 µM (SF-539) [%] | also measured
1 | C#CCN(Cc1nc2cc(C(F)(F)F)ccc2nc1-c1ccccc1)c1ccc(F)c(F)c1 | 48 | 56 | 82 | 52 | < 40 | 98 | 59 | 82 | 67 | 103 | 73 | < 40 | 77 | 107 | 94 | 73 | 144 | 90 | 40 | 96 | inhibition of growth at 100 µM (HL-60(TB)): 79%; inhibition of growth at 100 µM (HOP-62): < 40%; inhibition of growth at 100 µM (HCC 2998): 102%; inhibition of growth at 100 µM [5]: 123%; inhibition of growth at 100 µM (BT-549): 67%; inhibition of growth at 100 µM (SF-268): 91%; inhibition of growth at 100 µM [6]: 70%; inhibition of growth at 100 µM (A498): 78%; inhibition of growth at 100 µM (IGROV-1): 58%; inhibition of growth at 100 µM (A549): 107%; inhibition of growth at 100 µM (M14): 41%
2 | CCN(Cc1nc2cc(C(F)(F)F)ccc2nc1-c1ccccc1)c1ccc(OC)c(OC)c1 | 109 | 142 | 122 | 158 | 76 | 174 | 198 | 164 | 84 | 179 | 145 | 115 | 199 | 162 | 86 | 195 | 191 | 97 | 1 | 176 | inhibition of growth at 100 µM (HL-60(TB)): 153%; inhibition of growth at 100 µM (HOP-62): 195%; inhibition of growth at 10 µM (CCRF-CEM): 70%; inhibition of growth at 100 µM (HCC 2998): 174%; inhibition of growth at 100 µM (CAKI-1): 117%; inhibition of growth at 100 µM [5]: 112%; inhibition of growth at 100 µM (BT-549): 167%; inhibition of growth at 100 µM (SF-268): 99%; inhibition of growth at 100 µM [6]: 162%; inhibition of growth at 100 µM (A498): 180%; inhibition of growth at 100 µM (IGROV-1): 178%; inhibition of growth at 100 µM (A549): 177%; inhibition of growth at 100 µM (M14): 194%
3 | C#CCN(Cc1nc2cc(C(F)(F)F)ccc2nc1-c1ccccc1)c1ccc(C)cc1 | 181 | 193 | 85 | 196 | 200 | 77 | 181 | 79 | 195 | 137 | 167 | 180 | 189 | 44 | 84 | 188 | 158 | 96 | 58 | 77 | inhibition of growth at 100 µM (HL-60(TB)): 105%; inhibition of growth at 100 µM (HOP-62): 199%; inhibition of growth at 10 µM (CCRF-CEM): < 40%; inhibition of growth at 100 µM (CAKI-1): 147%; inhibition of growth at 100 µM [5]: 56%; inhibition of growth at 100 µM (BT-549): 104%; inhibition of growth at 100 µM (SF-268): 76%; inhibition of growth at 100 µM [6]: 113%; inhibition of growth at 100 µM (A498): 157%; inhibition of growth at 100 µM (IGROV-1): 79%; inhibition of growth at 100 µM (A549): 84%; inhibition of growth at 100 µM (M14): 186%
4 | C#CCN(Cc1nc2cc(C(F)(F)F)ccc2nc1-c1ccccc1)c1ccc(F)cc1 | 123 | 89 | 81 | 31 | 87 | 96 | 85 | 93 | 108 | 89 | 83 | 54 | 94 | 117 | 89 | 96 | 180 | 94 | 41 | 96 | inhibition of growth at 100 µM (HL-60(TB)): 92%; inhibition of growth at 100 µM (CAKI-1): 110%; inhibition of growth at 100 µM [5]: 120%; inhibition of growth at 100 µM (BT-549): 77%; inhibition of growth at 100 µM (SF-268): 82%; inhibition of growth at 100 µM [6]: 94%; inhibition of growth at 100 µM (A498): 104%; inhibition of growth at 100 µM (IGROV-1): 86%; inhibition of growth at 100 µM (A549): 123%; inhibition of growth at 100 µM (M14): 71%
5 | C#CCN(Cc1nc2cc(C(F)(F)F)ccc2nc1-c1ccccc1)c1ccc(OC(F)(F)F)cc1 | 64 | 65 | 79 | 60 | < 40 | 57 | 70 | 75 | < 40 | 67 | 70 | < 40 | 99 | 88 | 79 | 64 | 86 | 78 | 17 | 161 | inhibition of growth at 100 µM (HOP-62): 48%; inhibition of growth at 100 µM (HCC 2998): 104%; inhibition of growth at 100 µM (CAKI-1): 69%; inhibition of growth at 100 µM [5]: 89%; inhibition of growth at 100 µM (BT-549): 86%; inhibition of growth at 100 µM (SF-268): 63%; inhibition of growth at 100 µM [6]: < 40%; inhibition of growth at 100 µM (A498): 87%; inhibition of growth at 100 µM (IGROV-1): 81%; inhibition of growth at 100 µM (A549): 60%; inhibition of growth at 100 µM (M14): 76%
